Assay results as given in ChEMBL document CHEMBL1781896, “Prenylated derivatives of baicalein and 3,7-dihydroxyflavone: synthesis and study of their effects on tumor cell lines growth, cell cycle and apoptosis” (2011).
The source made the active and inactive calls. The rule behind the calls is not given here.

Assays:
Format in all cases: functional
[1] = tested on: NCI-H460; test: Growth inhibition of human NCI-H460 cells after 48 hrs by sulforhodamine B assay; conditions: NCI-H460, 48 h
Outline: (§1)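 SRB assay in MCF-7, NCI-H460 (5.0 × 10⁴ cells/mL) and A375-C5 (7.5 × 10⁴ cells/mL) grown in RPMI-1640 with 5% FBS. Cells attached overnight, then were exposed 48 h to five serial dilutions (top 150 or 50 µM; DMSO ≤0.25%). Cells were TCA-fixed, SRB-stained and read at A492. GI₅₀ taken from dose-response curves. Mean ± SEM, ≥3 independent experiments in duplicate.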

[2] = Growth inhibition of human A375-C5 cells after 48 hrs by sulforhodamine B assay; conditions: A375-C5, 48 h; outline: as §1
[3] = tested on: MCF7; test: Growth inhibition of human MCF7 cells after 48 hrs by sulforhodamine B assay; conditions: MCF7, 48 h; outline: as §1
[4] = tested on: NCI-H460; test: Cell cycle arrest in human NCI-H460 cells assessed as decrease in cell accumulation in S phase at 4.1 uM after 48 hrs by propidium iodide staining-based flow cytometry
[5] = tested on: NCI-H460; test: Cell cycle arrest in human NCI-H460 cells assessed as increase in cell accumulation in G1 phase at 4.1 uM after 48 hrs by propidium iodide staining-based flow cytometry
[6] = tested on: NCI-H460; test: Induction of apoptosis in human NCI-H460 cells assessed as apoptotic cells at 4.1 uM after 48 hrs using annexin-V FITC/PI staining by flow cytometry (reference value: 8.4 to 11.2%)
[7] = tested on: NCI-H460; test: Cell cycle arrest in human NCI-H460 cells assessed as decrease in cell accumulation in G2/M phase at 4.1 uM after 48 hrs by propidium iodide staining-based flow cytometry
[8] = tested on: NCI-H460; test: Cell cycle arrest in human NCI-H460 cells assessed as decrease in cell accumulation in S phase at 2.7 uM after 48 hrs by propidium iodide staining-based flow cytometry
[9] = tested on: NCI-H460; test: Cell cycle arrest in human NCI-H460 cells assessed as decrease in cell accumulation in G2/M phase at 2.7 uM after 48 hrs by propidium iodide staining-based flow cytometry
[10] = tested on: NCI-H460; test: Induction of apoptosis in human NCI-H460 cells assessed as apoptotic cells at 2.7 uM after 48 hrs using annexin-V FITC/PI staining by flow cytometry (reference value: 8.4 to 11.2%)
[11] = tested on: NCI-H460; test: Cell cycle arrest in human NCI-H460 cells assessed as increase in cell accumulation in G1 phase at 2.7 uM after 48 hrs by propidium iodide staining-based flow cytometry
[12] = tested on: NCI-H460; test: Cell cycle arrest in human NCI-H460 cells assessed as increase in cell accumulation in G1 phase at 12.6 uM after 48 hrs by propidium iodide staining-based flow cytometry
[13] = tested on: NCI-H460; test: Cell cycle arrest in human NCI-H460 cells assessed as decrease in cell accumulation in G2/M phase at 12.6 uM after 48 hrs by propidium iodide staining-based flow cytometry
[14] = tested on: NCI-H460; test: Cell cycle arrest in human NCI-H460 cells assessed as decrease in cell accumulation in S phase at 12.6 uM after 48 hrs by propidium iodide staining-based flow cytometry
[15] = tested on: NCI-H460; test: Induction of apoptosis in human NCI-H460 cells assessed as apoptotic cells at 12.6 uM after 48 hrs using annexin-V FITC/PI staining by flow cytometry (reference value: 8.4 to 11.2%)
[16] = tested on: NCI-H460; test: Cell cycle arrest in human NCI-H460 cells assessed as decrease in cell accumulation in S phase at 6.8 uM after 48 hrs by propidium iodide staining-based flow cytometry
[17] = tested on: NCI-H460; test: Cell cycle arrest in human NCI-H460 cells assessed as decrease in cell accumulation in G2/M phase at 6.8 uM after 48 hrs by propidium iodide staining-based flow cytometry
[18] = tested on: NCI-H460; test: Cell cycle arrest in human NCI-H460 cells assessed as increase in cell accumulation in G1 phase at 6.8 uM after 48 hrs by propidium iodide staining-based flow cytometry
[19] = tested on: NCI-H460; test: Induction of apoptosis in human NCI-H460 cells assessed as apoptotic cells at 6.8 uM after 48 hrs using annexin-V FITC/PI staining by flow cytometry (reference value: 8.4 to 11.2%)
[20] = tested on: NCI-H460; test: Induction of apoptosis in human NCI-H460 cells assessed as apoptotic cells at 4.9 uM after 48 hrs using annexin-V FITC/PI staining by flow cytometry (reference value: 8.4 to 11.2%)
[21] = tested on: NCI-H460; test: Cell cycle arrest in human NCI-H460 cells assessed as increase in cell accumulation in G1 phase at 4.9 uM after 48 hrs by propidium iodide staining-based flow cytometry
[22] = tested on: NCI-H460; test: Cell cycle arrest in human NCI-H460 cells assessed as decrease in cell accumulation in G2/M phase at 4.9 uM after 48 hrs by propidium iodide staining-based flow cytometry
[23] = tested on: NCI-H460; test: Cell cycle arrest in human NCI-H460 cells assessed as decrease in cell accumulation in S phase at 4.9 uM after 48 hrs by propidium iodide staining-based flow cytometry
[24] = tested on: NCI-H460; test: Cell cycle arrest in human NCI-H460 cells assessed as decrease in cell accumulation in S phase at 3.9 uM after 48 hrs by propidium iodide staining-based flow cytometry
[25] = tested on: NCI-H460; test: Cell cycle arrest in human NCI-H460 cells assessed as increase in cell accumulation in G1 phase at 3.9 uM after 48 hrs by propidium iodide staining-based flow cytometry
[26] = tested on: NCI-H460; test: Cell cycle arrest in human NCI-H460 cells assessed as decrease in cell accumulation in G2/M phase at 3.9 uM after 48 hrs by propidium iodide staining-based flow cytometry
[27] = tested on: NCI-H460; test: Induction of apoptosis in human NCI-H460 cells assessed as apoptotic cells at 3.9 uM after 48 hrs using annexin-V FITC/PI staining by flow cytometry (reference value: 8.4 to 11.2%)

| SMILES | GI50 [1] [µM] | GI50 [3] [µM] | GI50 [2] [µM] | other results |
| --- | --- | --- | --- | --- |
| CC(C)=CCOc1ccc2c(=O)c(OCC=C(C)C)c(-c3ccccc3)oc2c1 | 51.9 | 63.3 | 59 | – |
| CC(C)=CCC/C(C)=C/COc1c(OC/C=C(\C)CCC=C(C)C)c(O)c2c(=O)cc(-c3ccccc3)oc2c1C/C=C(\C)CCC=C(C)C | > 150 | > 150 | > 150 | – |
| CC(C)=CCC/C(C)=C/COc1cc2oc(-c3ccccc3)cc(=O)c2c(O)c1O | 4.1 | 4.4 | 5.3 | Activity [4]: Active; Activity [5]: >10%; Activity [6]: 18.8%; Activity [7]: Active |
| CC(C)=CCOc1cc2oc(-c3ccccc3)cc(=O)c2c(O)c1OCC=C(C)C | > 150 | > 150 | > 150 | – |
| CC(C)=CCC/C(C)=C/COc1cc2oc(-c3ccccc3)cc(=O)c2c(O)c1OC/C=C(\C)CCC=C(C)C | > 150 | > 150 | > 150 | – |
| CC(C)=CCOc1cc2oc(-c3ccccc3)cc(=O)c2c(O)c1O | 6.8 | 9.1 | 9.2 | Activity [16]: Active; Activity [17]: Active; Activity [18]: >10%; Activity [19]: 9.1% |
| CC(C)=CCOc1c(OCC=C(C)C)c(O)c2c(=O)cc(-c3ccccc3)oc2c1CC=C(C)C | > 150 | > 150 | > 150 | – |
| CC(C)=CCC/C(C)=C/COc1ccc2c(=O)c(OC/C=C(\C)CCC=C(C)C)c(-c3ccccc3)oc2c1 | 55 | 66.5 | 58.5 | – |

Now from value to compound, other results behind:

| GI50 [1] [µM] | GI50 [3] [µM] | SMILES | GI50 [2] [µM] | other results |
| --- | --- | --- | --- | --- |
| 26.7 | 32.8 | O=c1cc(-c2ccccc2)oc2cc(O)c(O)c(O)c12 [BAICALEIN] | 7.7 | – |
| 17.7 | 21 | CC1(C)CCc2c(c(O)c(O)c3c(=O)cc(-c4ccccc4)oc23)O1 | 27.4 | – |
| 2.7 | 3.7 | CC1(C)CCc2c(ccc3c(=O)c(O)c(-c4ccccc4)oc23)O1 | 2.3 | Activity [8]: Active; Activity [9]: Active; Activity [10]: 13.1%; Activity [11]: Active |
| 12.6 | 14 | CC(C)=CCOc1ccc2c(=O)c(O)c(-c3ccccc3)oc2c1 | 30.3 | Activity [12]: Active; Activity [13]: Active; Activity [14]: Active; Activity [15]: 11.9% |
| 40.6 | 43.7 | CC1Oc2c(O)c(O)c3c(=O)cc(-c4ccccc4)oc3c2C1(C)C (configuration not stated) | 47.7 | – |
| 4.9 | 6.4 | CC(C)=CCC/C(C)=C/COc1ccc2c(=O)c(O)c(-c3ccccc3)oc2c1 | 7.2 | Activity [20]: 12%; Activity [21]: Active; Activity [22]: Active; Activity [23]: Active |
| 15.4 | 17.4 | O=c1c(O)c(-c2ccccc2)oc2cc(O)ccc12 [3,7-DIHYDROXYFLAVONE] | 23 | – |
| 3.9 | 4.5 | CC1Oc2ccc3c(=O)c(O)c(-c4ccccc4)oc3c2C1(C)C (configuration not stated) | 7.6 | Activity [24]: Active; Activity [25]: Active; Activity [26]: Active; Activity [27]: 9.5% |
